Consider twelve compounds from ChEMBL document CHEMBL1124114, “Peripherally acting enkephalin analogues. 1. Polar pentapeptides” (J Med Chem, 1988).

Holding throughout (type): functional
Test [1] is filed under the species Mus musculus. Nature of the test: Effective dose was measured in hot plate test. An outline of the steps:
(§1)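 Male CFLP mice (Hacking and Churchill), groups of five to six, placed on copper plate at 55 °C; endpoint paw licking/shaking or jumping, 30-s cut-off. Drugs sc, 10 mL kg⁻¹. ED50 = dose doubling response latency vs vehicle, by parallel-line probit analysis.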

The next test is filed under the species Cavia porcellus. The test is described as follows: In vitro opioid activity of compound in the GPI (guinea pig ileum) by determination of inhibition of electrically induced contractions. An outline of the steps: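 Terminal ileum segments from 300-350 g guinea pigs in 20-mL bath, 1-g tension, Krebs' bicarbonate gassed 95% O2/5% CO2. Coaxial stimulation 0.1 Hz, 0.5 ms, supramaximal voltage; isotonic recording of contractions. Dose-response curves with 15-min washout between doses; opioid nature checked by reversal with naloxone (1 μg mL⁻¹).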

Test [2] can be described thus: Dose ratio in the presence / absence of N-methyl-nalorphine (11.5 mg/kg) in acetic acid (AA) writhing. An outline of the steps: (§2)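 Male TFW Tuck mice, groups of five to six; acetic acid (0.6%) ip at 25 mL kg⁻¹; writhes counted 5 min starting 15 min post-irritant. N-methylnalorphine 11.5 mg kg⁻¹ ip 20 min before sc agonist (both 10 mL kg⁻¹). ED50 by linear regression (50% writhe reduction vs vehicle); dose ratio = shift of parallel regression lines with/without antagonist.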
A general note: In writhing tests, fewer writhes than in controls are read as antinociception.

Test [3] has as its system Mus musculus. Nature of the test: In vivo inhibition of phenyl-1,4-benzoquinone(PBQ) -induced writhing in mice (sc). An outline of the steps:
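Female CD1 Charles River mice, groups of five to six; PBQ 2.5 mg kg⁻¹ ip (10 mL kg⁻¹). Drug or vehicle sc 30 min before PBQ; writhes (abdominal contractions/hind-limb extensions) counted 2.5 min starting 10 min post-PBQ. ED50 = dose halving writhes vs vehicle, from linear regression.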

For test [4], the system named is Mus musculus. Nature of the test: In vivo inhibition of Acetic acid-induced writhing in mice (sc). An outline of the steps:
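Male TFW Tuck mice, five to six per group; acetic acid (0.6%) ip, 25 mL kg⁻¹; writhes counted for 5 min from 15 min after irritant. Compounds sc, 10 mL kg⁻¹. ED50 = dose giving 50% fewer writhes than vehicle, by linear regression.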

Test [5] can be described thus: Dose ratio in the presence/absence of N-methyl-nalorphine (11.5 mg/kg) in acetic acid (AA) writhing. An outline of the steps:
as §2

Test [6] relates to Mus musculus. Nature of the test: Effective dose was measured in hot plate test; no effect 25 mg/kg. An outline of the steps: as §1
In general terms: In hot-plate and tail-flick tests a longer latency is read as antinociception.

Numbered stars: 1 amine (or outer) side, 2 acyl side, 3 side chain; on linkers, the order of the positions; unused ones are H or OH. Square brackets hold non-standard residues; d marks the D form. Peptide text beside a SMILES is read from it. * marks the point of attachment. Phe(4-NO2) = N[C@@H](Cc1ccc([N+](=O)[O-])cc1)C(=O)O; Tyr(Nα-amidino) = N=C(N)N[C@@H](Cc1ccc(O)cc1)C(=O)*; X1 = O=C([C@@H](CSS(=O)(=O)O)N[*:1])[*:2]; X3 = O=C([C@@H](CCS(=O)(=O)O)N[*:1])[*:2]; X2 = C[S+](C)CC[C@@H](N[*:1])C(=O)[*:2]

As usually defined, the ED50 is the midpoint of the dose-response relation.

With `NC(=O)[C@@H]1CCCN1C(=O)[C@H](Cc1ccc([N+](=O)[O-])cc1)NC(=O)CNC(=O)[C@@H](CCC(=O)O)NC(=O)[C@@H](N)Cc1ccc(O)cc1`, the median effective dose (ED50) in the test listed under Mus musculus [1] was 7.6 mg/kg; in the test on Mus musculus [3], 3 mg/kg; with Mus musculus [4], 1.4 mg/kg. In the test listed under Cavia porcellus, the “IC50 for inhibition of electrically induced contractions” value (“IC50 for inhibition” for short) was 0.009 µM. Besides, the Ratio in test [2] was 5.5.
`NC(=O)[C@@H]1CCCN1C(=O)[C@H](Cc1ccc([N+](=O)[O-])cc1)NC(=O)CNC(=O)[C@@H](CCCN=C(N)N)NC(=O)[C@@H](N)Cc1ccc(O)cc1`: the ED50 came to 35 mg/kg in the test listed under Mus musculus [1], 4.9 mg/kg with Mus musculus [3] and 5.7 mg/kg in the test with Mus musculus [4]. Besides, in the test filed under Cavia porcellus, the “IC50 for inhibition” value amounted to 0.132 µM. Besides, the Ratio in test [2] is listed as 5.5.
Consider `NC(=O)[C@@H]1CCCN1C(=O)[C@H](Cc1ccc([N+](=O)[O-])cc1)NC(=O)CNC(=O)[C@@H](CSCCS(=O)(=O)[O-])NC(=O)[C@@H](N)Cc1ccc(O)cc1.[Na+]`, for which the “IC50 for inhibition” value in the test filed under Cavia porcellus came out at 0.0036 µM. The Ratio in test [2] was determined as 4. Moreover, the ED50 with Mus musculus [4] was 0.1 mg/kg.
Consider `N=C(N)N[C@@H](Cc1ccc(O)cc1)C(=O)N[C@H](CCC(=O)O)C(=O)NCC(=O)N[C@@H](Cc1ccc([N+](=O)[O-])cc1)C(=O)N1CCC[C@H]1C(N)=O`, for which the ED50 in the test filed under Mus musculus [1] turned out to be 5.3 mg/kg; in the test on Mus musculus [3], 0.3 mg/kg; in the test on Mus musculus [4], 0.5 mg/kg. Besides, the “IC50 for inhibition” value in the test listed under Cavia porcellus was 0.414 µM. In addition, in test [2], the Ratio is on record as 1.2.
Regarding `Cl.NC(=O)[C@@H]1CCCN1C(=O)[C@H](Cc1ccc([N+](=O)[O-])cc1)NC(=O)CNC(=O)[C@@H](CS(=O)(=O)O)NC(=O)[C@@H](N)Cc1ccc(O)cc1`, the ED50 in the test filed under Mus musculus [1] stood at 19 mg/kg; in the test with Mus musculus [4], 5.9 mg/kg. Besides, the “IC50 for inhibition” value in the test listed under Cavia porcellus was determined as 0.0894 µM.
Regarding `C[S+](C)CC[C@@H](NC(=O)[C@H](Cc1ccc(O)cc1)N=C(N)N)C(=O)NCC(=O)N[C@@H](Cc1ccc([N+](=O)[O-])cc1)C(=O)N1CCC[C@H]1C(N)=O.Cl.Cl`, the ED50 in the test filed under Mus musculus [1] stood at 10.9 mg/kg; in the test on Mus musculus [3], 1.1 mg/kg; in the test on Mus musculus [4], 0.5 mg/kg. The “IC50 for inhibition” value in the test filed under Cavia porcellus worked out at 0.525 µM. The Ratio in test [2] stood at 4.2.
Regarding `CSCC[C@H](NC(=O)[C@@H](N)Cc1ccc(O)cc1)C(=O)NCC(=O)N[C@@H](Cc1ccc([N+](=O)[O-])cc1)C(=O)N1CCC[C@H]1C(N)=O` (H-YMG[Phe(4-NO2)]P-NH2), the ED50 turned out to be 1.6 mg/kg in the test listed under Mus musculus [1], 0.4 mg/kg in the test on Mus musculus [3] and 0.1 mg/kg in the test with Mus musculus [4]. Moreover, the “IC50 for inhibition” value in the test filed under Cavia porcellus was 0.0018 µM. The Ratio in test [2] turned out to be 1.2.
For `NC(=O)[C@@H]1CCCN1C(=O)[C@H](Cc1ccc([N+](=O)[O-])cc1)NC(=O)CNC(=O)[C@@H](CSS(=O)(=O)O)NC(=O)[C@@H](N)Cc1ccc(O)cc1` (H-Y[X1]G[Phe(4-NO2)]P-NH2) the same measures were 9.7 mg/kg, 0.4 mg/kg, 0.5 mg/kg, 0.0075 µM and 3.9.
For the compound `C[S+](C)CC[C@@H](NC(=O)[C@@H](N)Cc1ccc(O)cc1)C(=O)NCC(=O)N[C@@H](Cc1ccc([N+](=O)[O-])cc1)C(=O)N1CCC[C@H]1C(N)=O.Cl.Cl` (H-Y[X2]G[Phe(4-NO2)]P-NH2), the Ratio in test [5] is on record as 3.3. Besides, the “IC50 for inhibition” value in the test listed under Cavia porcellus is 0.0612 µM. Moreover, the ED50 is 3.1 mg/kg in the test with Mus musculus [3] and 8.1 mg/kg in the test with Mus musculus [4].
For `Cl.NC(=O)[C@@H]1CCCN1C(=O)[C@H](Cc1ccc([N+](=O)[O-])cc1)NC(=O)CNC(=O)[C@@H](CCS(=O)(=O)O)NC(=O)[C@@H](N)Cc1ccc(O)cc1` (H-Y[X3]G[Phe(4-NO2)]P-NH2), the ED50 was determined as 18.6 mg/kg in the test filed under Mus musculus [1], 3.1 mg/kg in the test with Mus musculus [3] and 3.5 mg/kg in the test with Mus musculus [4]. Also, in the test filed under Cavia porcellus, the “IC50 for inhibition” value was 0.807 µM. For the same compound, the Ratio in test [2] came to 4.2.
As for `N=C(N)NCCC[C@@H](NC(=O)[C@H](Cc1ccc(O)cc1)NC(=N)N)C(=O)NCC(=O)N[C@@H](Cc1ccc([N+](=O)[O-])cc1)C(=O)N1CCC[C@H]1C(N)=O` ({Tyr(Nα-amidino)}-[dR]G[Phe(4-NO2)]P-NH2), it took a dose of 25 mg/kg to reach the 50% effect level in the test on Mus musculus [6] (ED50 at 25 mg/kg). The “IC50 for inhibition” value in the test listed under Cavia porcellus worked out at 0.42 µM. In test [2], the Ratio turned out to be 4.6. Also, the values for the ED50 with Mus musculus [3] and in the test with Mus musculus [4] were 1.3 mg/kg and 0.8 mg/kg, respectively.
For the compound `CN1CC[C@]23c4c5ccc(O)c4O[C@H]2[C@@H](O)C=C[C@H]3[C@H]1C5` [MORPHINE], the 50% effect level in the test with Mus musculus [4] (ED50) was put at a dose of 0.5 mg/kg.
